Source: PMC9521027 (ACS Omega, 2022)
Changes are numbered by the printed parent chain.

What was measured:
[1] = biological target: T1, URAT1 K393E mutant (Homo sapiens, UniProt Q96S37, K393E); assay: 14C-uric acid uptake assay in transfected HEK293 cells; assay type: cell-based; details: K393E, HEK293 cells
T1 sequence (Q96S37 1-553 K393E): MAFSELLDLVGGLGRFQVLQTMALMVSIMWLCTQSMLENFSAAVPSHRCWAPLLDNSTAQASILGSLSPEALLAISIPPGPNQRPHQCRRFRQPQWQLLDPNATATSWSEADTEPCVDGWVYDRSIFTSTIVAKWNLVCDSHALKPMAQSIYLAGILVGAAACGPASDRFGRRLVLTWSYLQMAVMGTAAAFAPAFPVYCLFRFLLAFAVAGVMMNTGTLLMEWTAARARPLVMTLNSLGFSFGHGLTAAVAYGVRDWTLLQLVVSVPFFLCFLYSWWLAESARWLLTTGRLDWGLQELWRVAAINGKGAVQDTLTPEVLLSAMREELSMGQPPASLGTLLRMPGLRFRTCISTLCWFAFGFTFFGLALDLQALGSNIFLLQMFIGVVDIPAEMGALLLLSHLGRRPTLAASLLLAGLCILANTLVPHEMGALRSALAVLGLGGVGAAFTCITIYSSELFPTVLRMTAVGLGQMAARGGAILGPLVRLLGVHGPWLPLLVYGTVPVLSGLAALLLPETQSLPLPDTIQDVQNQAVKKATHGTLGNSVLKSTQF

[2] = biological target: T2, URAT1 K393H mutant (Homo sapiens, UniProt Q96S37, K393H); assay: Competitive inhibition test of unlabeled uric acid on 14C-uric acid uptake; assay type: cell-based
T2 sequence (Q96S37 1-553 K393H): T1 sequence (Q96S37 1-553 K393E) with E393H

[3] = biological target: T2, URAT1 K393H mutant; assay: 14C-uric acid binding assay with membrane protein; details: 2.5 μg membrane protein, 25 μM 14C-uric acid, 30 min
[4] = biological target: T3, URAT1 K393A mutant (Homo sapiens, UniProt Q96S37, K393A); assay: 14C-uric acid binding assay with membrane protein; details: 2.5 μg membrane protein, 25 μM 14C-uric acid, 30 min
T3 sequence (Q96S37 1-553 K393A): T1 sequence (Q96S37 1-553 K393E) with E393A
Procedure, shortened: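 Membranes came from HEK293 cells transiently transfected (Lipofectamine 3000) with sequence-confirmed site-directed K393 mutant hURAT1 plasmids; control membranes came from cells transfected with pECFP empty vector. Cells were harvested in ice-cold 25 mM HEPES pH 7.3 with 125 mM sodium gluconate, and membranes were extracted with a kit. Protein was incubated at room temperature, then rapid-filtered, washed with ice-cold DPBS, dissolved in 0.1 M NaOH and scintillation-counted. n = 3, mean ± SD.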

14C-urate transport capacity lost compared with WT [1]: 70–80%
IC50 [2]: 121 ± 5.98 µM
14C-uric acid binding capacity compared with WT [3]: similar
14C-uric acid binding compared with WT [4]: significant loss
Structure (SMILES): O=c1[nH]c(=O)c2[nH]c(=O)[nH]c2[nH]1 [uric acid]
